Data published in ChEMBL document CHEMBL1770084, “An inhibitor-like binding mode of a carbonic anhydrase activator within the active site of isoform II” (Bioorg Med Chem Lett, 2011).

Columns and labels:
[1] = target: Carbonic anhydrase 12 (Homo sapiens) (UniProt O43570); test: Activation of human transmembrane carbonic anhydrase 12 preincubated for 15 mins by CO2 hydration stopped-flow assay
[2] = target: Carbonic anhydrase 9 (Homo sapiens) (UniProt Q16790); test: Activation of human transmembrane carbonic anhydrase 9 preincubated for 15 mins by CO2 hydration stopped-flow assay
[3] = target: Carbonic anhydrase 7 (Homo sapiens) (UniProt P43166); test: Activation of human cytosolic carbonic anhydrase 7 preincubated for 15 mins by CO2 hydration stopped-flow assay
[4] = target: Carbonic anhydrase 1 (Homo sapiens) (UniProt P00915); test: Activation of human cytosolic carbonic anhydrase 1 preincubated for 15 mins by CO2 hydration stopped-flow assay
[5] = target: Carbonic anhydrase 2 (Homo sapiens) (UniProt P00918); test: Activation of human cytosolic carbonic anhydrase 2 preincubated for 15 mins by CO2 hydration stopped-flow assay
[6] = target: Carbonic anhydrase 14 (Homo sapiens) (UniProt Q9ULX7); test: Activation of human transmembrane carbonic anhydrase 14 preincubated for 15 mins by CO2 hydration stopped-flow assay
[7] = target: Carbonic anhydrase 9 (Homo sapiens) (UniProt Q16790); test: Binding affinity to human transmembrane carbonic anhydrase 9
[8] = target: Carbonic anhydrase 12 (Homo sapiens) (UniProt O43570); test: Binding affinity to human transmembrane carbonic anhydrase 12
[9] = target: Carbonic anhydrase 14 (Homo sapiens) (UniProt Q9ULX7); test: Binding affinity to human transmembrane carbonic anhydrase 14
[10] = target: Carbonic anhydrase 1 (Homo sapiens) (UniProt P00915); test: Binding affinity to human cytosolic carbonic anhydrase 1
[11] = target: Carbonic anhydrase 2 (Homo sapiens) (UniProt P00918); test: Binding affinity to human cytosolic carbonic anhydrase 2
[12] = target: Carbonic anhydrase 7 (Homo sapiens) (UniProt P43166); test: Binding affinity to human cytosolic carbonic anhydrase 7
[13] = target: Carbonic anhydrase 2 (Homo sapiens) (UniProt P00918); test: Activation of human carbonic anhydrase 2 activity at 20 uM after 15 mins by CO2 hydration stopped-flow assay relative to control
Procedure, shortened: (§1)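 hCA II (10 nM) held with test compound at 20 µM (stated as 20 lM in the footnote) for 15 min to 144 h before assay. Activity then read by stopped-flow CO2 hydrase assay. Values are % of initial enzyme activity with no test compound, which is set to 100%.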

[14] = target: Carbonic anhydrase 2 (Homo sapiens) (UniProt P00918); test: Activation of human carbonic anhydrase 2 activity at 20 uM after 1 hr by CO2 hydration stopped-flow assay relative to control; procedure, shortened: as §1
[15] = target: Carbonic anhydrase 2 (Homo sapiens) (UniProt P00918); test: Activation of human carbonic anhydrase 2 activity at 20 uM after 12 hrs by CO2 hydration stopped-flow assay relative to control; procedure, shortened: as §1
[16] = target: Carbonic anhydrase 2 (Homo sapiens) (UniProt P00918); test: Activation of human carbonic anhydrase 2 activity at 20 uM after 24 hrs by CO2 hydration stopped-flow assay relative to control; procedure, shortened: as §1
[17] = target: Carbonic anhydrase 2 (Homo sapiens) (UniProt P00918); test: Activation of human carbonic anhydrase 2 activity at 20 uM after 36 hrs by CO2 hydration stopped-flow assay relative to control; procedure, shortened: as §1
[18] = target: Carbonic anhydrase 2 (Homo sapiens) (UniProt P00918); test: Inhibition of human carbonic anhydrase 2 activity at 20 uM after 48 hrs by CO2 hydration stopped-flow assay relative to control; procedure, shortened: as §1
[19] = target: Carbonic anhydrase 2 (Homo sapiens) (UniProt P00918); test: Inhibition of human carbonic anhydrase 2 activity at 20 uM after 72 hrs by CO2 hydration stopped-flow assay relative to control; procedure, shortened: as §1
[20] = target: Carbonic anhydrase 2 (Homo sapiens) (UniProt P00918); test: Inhibition of human carbonic anhydrase 2 activity at 20 uM after 96 hrs by CO2 hydration stopped-flow assay relative to control; procedure, shortened: as §1
[21] = target: Carbonic anhydrase 2 (Homo sapiens) (UniProt P00918); test: Inhibition of human carbonic anhydrase 2 activity at 20 uM after 144 hrs by CO2 hydration stopped-flow assay relative to control; procedure, shortened: as §1

Chain of Carbonic anhydrase 7 (Homo sapiens) (P43166 whole entry): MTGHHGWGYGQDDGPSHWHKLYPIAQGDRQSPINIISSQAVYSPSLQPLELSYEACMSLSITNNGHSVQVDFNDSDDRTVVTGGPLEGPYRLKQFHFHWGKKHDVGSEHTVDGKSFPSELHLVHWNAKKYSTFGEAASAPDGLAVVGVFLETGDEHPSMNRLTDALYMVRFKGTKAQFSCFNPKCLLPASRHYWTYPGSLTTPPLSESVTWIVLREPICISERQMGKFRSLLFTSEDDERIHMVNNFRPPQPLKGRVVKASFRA
Chain of Carbonic anhydrase 14 (Homo sapiens) (Q9ULX7 whole entry): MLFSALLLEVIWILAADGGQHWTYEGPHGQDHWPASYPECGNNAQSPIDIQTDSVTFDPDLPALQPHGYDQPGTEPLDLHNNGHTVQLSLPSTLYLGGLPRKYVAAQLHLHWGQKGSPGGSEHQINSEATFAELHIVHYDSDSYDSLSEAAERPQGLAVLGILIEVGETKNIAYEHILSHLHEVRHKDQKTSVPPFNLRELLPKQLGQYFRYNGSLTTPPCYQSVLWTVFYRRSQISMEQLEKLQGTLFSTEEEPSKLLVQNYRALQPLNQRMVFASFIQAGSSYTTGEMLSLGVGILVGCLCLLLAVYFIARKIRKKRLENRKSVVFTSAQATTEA
Chain of Carbonic anhydrase 1 (Homo sapiens) (P00915 2-261 limits assumed): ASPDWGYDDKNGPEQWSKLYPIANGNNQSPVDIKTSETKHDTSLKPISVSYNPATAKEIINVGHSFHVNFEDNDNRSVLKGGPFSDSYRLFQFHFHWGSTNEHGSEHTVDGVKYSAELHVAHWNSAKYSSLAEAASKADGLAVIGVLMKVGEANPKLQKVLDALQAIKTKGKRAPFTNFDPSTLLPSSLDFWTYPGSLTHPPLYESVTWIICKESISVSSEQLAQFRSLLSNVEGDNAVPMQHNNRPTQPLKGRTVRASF
Chain of Carbonic anhydrase 12 (Homo sapiens) (O43570 whole entry): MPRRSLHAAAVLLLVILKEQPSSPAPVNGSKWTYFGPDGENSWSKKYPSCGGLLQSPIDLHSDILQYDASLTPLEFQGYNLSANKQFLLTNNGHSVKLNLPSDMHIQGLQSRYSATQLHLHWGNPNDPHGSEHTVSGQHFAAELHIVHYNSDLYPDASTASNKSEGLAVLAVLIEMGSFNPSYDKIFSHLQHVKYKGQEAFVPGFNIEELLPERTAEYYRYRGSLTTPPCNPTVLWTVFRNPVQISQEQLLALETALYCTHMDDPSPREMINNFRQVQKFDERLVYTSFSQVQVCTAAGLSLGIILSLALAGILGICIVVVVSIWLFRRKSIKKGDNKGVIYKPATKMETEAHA

Compound: Cc1cc(C)[n+](CCc2c[nH]cn2)c(C)c1
- Ka [1]: 0.96 µM
- Ka [2]: 0.76 µM
- Ka [3]: 7.71 µM
- Ka [4]: 3.15 µM
- Ka [5]: 18 µM
- Ka [6]: 0.08 µM
- Activity [7]: 0.08 µM
- Activity [8]: 0.08 µM
- Activity [9]: 0.08 µM
- Activity [10]: 3.15 µM
- Activity [11]: 3.15 µM
- Activity [12]: 3.15 µM
- Activity [13]: 156%
- Activity [14]: 153%
- Activity [15]: 154%
- Activity [16]: 149%
- Activity [17]: 147%
- inhibition [18]: 65%
- inhibition [19]: 14%
- inhibition [20]: 5%
- inhibition [21]: 3%
